The source of these data is article PMC6489498 (Inorganic chemistry, 2017).

The nature of data set [1]: MBP hydroxyl pKa from pH-dependent optical spectra. In kind it is physicochemical.
Another data set has as its system CoCA. In kind it is physicochemical, bovine. The conditions noted are these: calculated from first addition (3.75 μM MBP) to 38 μM CoCA; thione coordinated. In short, it runs like this:
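UV-vis titration of 38 μM CoCA with MBP in 50 mM phosphate, pH 7.5. ΔA of protonated and deprotonated bands converted to concentrations using the εOH–εO− difference, then to mole fractions vs MBP added. Effective pKa calculated from the first addition (3.75 μM), […]. Shift expressed relative to the free-MBP hydroxyl pKa.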

The target of the next data set is ZnCA. Conditions: with ZnCA; ref 7 (Martin, et al); cited from earlier work.
Setting [2] is: solution of the free MBP, pH varied (UV-vis optical spectra).

Like-named read-outs stand apart in the source and are kept apart here.

Take `Oc1coccc1=S` [TPMA, 3-hydroxy-4H-pyran-4-thione]: the pKa (in general, the pH at which an ionisable group is half protonated) in data set [1] was 9.5; in data set [1] (setting [2]) it was roughly 9.5. Besides, the “effective pKa” value in the data set on CoCA is 8.4. The inhibitory constant (Ki) (in general, the dissociation constant of the complex between target and ligand, obtained from inhibition or displacement) on ZnCA was 1.1 mM.

Take `Cc1occc(=S)c1O` [TM, 3-hydroxy-2-methyl-4H-pyran-4-thione]: the pKa was 9 in data set [1] and roughly 9 in data set [1] (setting [2]). For the same compound, the “effective pKa” value in the data set with CoCA is 8.3. Moreover, the Ki at ZnCA is 1.4 mM.

For the compound `Cc1cc(=S)c(O)co1` [ATM, 5-hydroxy-2-methyl-4H-pyran-4-thione], the pKa in data set [1] is 8.3; in data set [1] (setting [2]), roughly 8.3. Besides, the “deprotonated form present at physiological pH” value in data set [1] (expected from pKa) is ~ 15%. Moreover, the “effective pKa” value in the data set with CoCA is 7.6. On ZnCA, the Ki was 0.65 mM.
